Measurements: ChEMBL document CHEMBL1152210, “Synthesis and biological evaluation of alkoxycoumarins as novel nematicidal constituents” (Bioorg Med Chem Lett, 2008)
Active and inactive are the calls of the source. The calls are words filed in the database; no cut-off is given here.

Key:
[1] = system: Bursaphelenchus xylophilus; assay: Nematicidal activity against Bursaphelenchus xylophilus measured per cotton ball after 4 days by serial dilution method; type: functional
In short: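 Cotton ball (5 mm), loaded with test compound or solvent and vacuum-dried, set on 4-day Botrytis cinerea mycelia grown on Czapek-Dox agar at 21 °C. 100 µl B. xylophilus suspension (ca. 15,000/ml in distilled water) injected into the ball; dish held at 26 °C for 4 days. Mycelial consumption scored; MED is the lowest active dose by serial dilution, top dose 160 µg/ball. Survival confirmed by methylene blue staining.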

Oryzias latipes = assay: Toxicity in Oryzias latipes after 24 hrs by serial dilution method; type: organism-based; settings: in vivo
Artemia salina = assay: Toxicity in Artemia salina after 24 hrs by serial dilution method; type: organism-based; settings: in vivo

Compound | Activity [1] | LC50 (Oryzias latipes) [ppm] | LC100 (Oryzias latipes) [ppm] | LC50 (Artemia salina) [ppm] | LC100 (Artemia salina) [ppm] | MED [1] [µg]
O=C(O)/C=C/c1ccccc1O | inactive | – | – | – | – | –
COc1cc(=O)oc2ccccc12 | inactive | 75 | 100 | 60 | > 80 | –
CCCCCOc1cccc2oc(=O)ccc12 | – | – | – | – | – | 40
COc1cc(OC)c2ccc(=O)oc2c1 [CITROPTEN] | – | – | – | – | – | 20
C=CCOc1cccc2oc(=O)ccc12 | inactive | – | – | – | – | –
COc1ccc2ccc(=O)oc2c1 [HERNIARIN] | – | – | 75 | – | 80 | 40
CCCCOc1cccc2oc(=O)ccc12 | – | – | – | – | – | 40
CCCOc1cccc2oc(=O)ccc12 | – | – | – | – | – | 20
O=c1ccc2ccccc2o1 [COUMARIN] | – | 38 | 50 | > 80 | > 80 | 80
CCOc1cccc2oc(=O)ccc12 | – | 75 | 100 | > 80 | > 80 | 10
C/C1=C\C[C@@H]2C[C@@H](C[C@]3(CC[C@H](C)[C@@H](C)O3)O2)OC(=O)[C@@H]2CC[C@@H](O)[C@H]3OC/C(=C\C=C\[C@H](C)C1)[C@]32O [MILBEMECTIN] | – | 0.06 | 0.25 | 0.1 | 0.6 | 0.6
O=c1ccc2c(O)cccc2o1 | inactive | – | – | – | – | –
COc1cccc2ccc(=O)oc12 | – | 100 | > 100 | > 80 | > 80 | 80
COc1cccc2oc(=O)ccc12 | – | 38 | 50 | 30 | 20 | 20
CCCCCCCCCCCc1cccc(O)c1 | – | 3.8 | 5 | 1 | 1.3 | 5
CCCCCCCCCc1cccc(O)c1 | – | 7.5 | 10 | 0.6 | 1.3 | 2.5
CCCCCCCCOc1cccc2oc(=O)ccc12 | – | – | – | – | – | 40
O=c1ccc2c(OCc3ccccc3)cccc2o1 | – | – | – | – | – | 80
COc1ccc2oc(=O)ccc2c1 | – | 75 | 100 | > 80 | > 80 | 80
COc1cc2ccccc2oc1=O | – | > 100 | > 100 | > 80 | > 80 | 80
